Reference: ChEMBL document CHEMBL1122522, “Conformationally restricted retinoids” (1984)

Experiments:
Cricetinae gen. sp. [1] = test: Activity of compound the was expressed as ratio of active hamster tracheal organ cultures(TOC) to the total cultures at 10e-10 M concentration; 1/7; assay type: functional, Cricetulus griseus, Trachea
Summary of the method: (§1)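 Tracheal organ cultures came from vitamin A-deficient hamsters. Each culture was scored for reversal of keratinization and reported as active cultures out of total cultures at each retinoid concentration tested (10⁻⁸ to 10⁻¹² M). The protocol followed earlier published methods.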

[2] = biological target: T1, Ornithine decarboxylase (Mus musculus) (UniProt P00860); test: Inhibition of the induction of ornithine decarboxylase in mouse epidermis by the tumor promoter 12-O-tetradecanoylphorbol-13-acetate (ODC) at dose 17 nmol * * inhibition not significant
T1 sequence (whole entry): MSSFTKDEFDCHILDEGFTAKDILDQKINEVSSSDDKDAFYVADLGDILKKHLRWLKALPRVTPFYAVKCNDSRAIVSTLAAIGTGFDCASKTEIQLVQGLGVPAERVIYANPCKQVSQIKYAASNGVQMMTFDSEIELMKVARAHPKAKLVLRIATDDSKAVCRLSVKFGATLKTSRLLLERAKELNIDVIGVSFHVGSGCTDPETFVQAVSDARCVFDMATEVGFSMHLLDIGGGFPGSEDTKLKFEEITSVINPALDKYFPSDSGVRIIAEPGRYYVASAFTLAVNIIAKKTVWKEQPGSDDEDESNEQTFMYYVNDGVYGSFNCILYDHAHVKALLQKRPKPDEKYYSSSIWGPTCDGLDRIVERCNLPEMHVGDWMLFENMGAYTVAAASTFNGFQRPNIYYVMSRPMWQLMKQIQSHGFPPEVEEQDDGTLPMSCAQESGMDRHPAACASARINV

Cricetinae gen. sp. [3] = test: Activity of compound the was expressed as ratio of active hamster tracheal organ cultures(TOC) to the total cultures at 10e-9 M concentration; 2/7; assay type: functional, Cricetulus griseus, Trachea; summary of the method: as §1
Cricetinae gen. sp. [4] = test: Activity of compound the was expressed as ratio of active hamster tracheal organ cultures(TOC) to the total cultures at 10e-8 M concentration; 3/7; assay type: functional, Cricetulus griseus, Trachea; summary of the method: as §1
[5] = biological target: T1, Ornithine decarboxylase (Mus musculus); test: Inhibition of the induction of ornithine decarboxylase in mouse epidermis by the tumor promoter 12-O-tetradecanoylphorbol-13-acetate (ODC) at dose 1.7 nmol * * inhibition not significant
Cricetinae gen. sp. [6] = test: Molarity required to effect reversal of keratinization in 50% of cultures.; assay type: functional, Cricetulus griseus
Cricetinae gen. sp. [7] = test: Activity of compound the was expressed as ratio of active hamster tracheal organ cultures(TOC) to the total cultures at 10e-8 M concentration; 8/8; assay type: functional, Cricetulus griseus, Trachea; summary of the method: as §1
[8] = biological target: T1, Ornithine decarboxylase (Mus musculus); test: Inhibition of the induction of ornithine decarboxylase in mouse epidermis by the tumor promoter 12-O-tetradecanoylphorbol-13-acetate (ODC) at dose 17 nmol * p<0.05
Cricetinae gen. sp. [9] = test: Activity of compound the was expressed as ratio of active hamster tracheal organ cultures(TOC) to the total cultures at 10e-10 M concentration; 3/14; assay type: functional, Cricetulus griseus, Trachea; summary of the method: as §1
[10] = biological target: T1, Ornithine decarboxylase (Mus musculus); test: Inhibition of the induction of ornithine decarboxylase in mouse epidermis by the tumor promoter 12-O-tetradecanoylphorbol-13-acetate (ODC) at dose 1.7 nmol * p<0.02
Cricetinae gen. sp. [11] = test: Activity of compound the was expressed as ratio of active hamster tracheal organ cultures(TOC) to the total cultures at 10e-9 M concentration; 8/14; assay type: functional, Cricetulus griseus, Trachea; summary of the method: as §1
[12] = biological target: T1, Ornithine decarboxylase (Mus musculus); test: TInhibition of the induction of ornithine decarboxylase in mouse epidermis by the tumor promoter 12-O-tetradecanoylphorbol-13-acetate (ODC) at dose 1.7 nmol
[13] = Mortality range in days at dose 600 umol/kg day; 9-10; assay type: functional, Mus musculus
Summary of the method: (§2)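 Adult female Swiss mice (20–25 g) had chow and water ad libitum. The retinoid was homogenized as a suspension in aqueous 8% Cremophor EL plus 10% propylene glycol. It was given ip as 10 weekday injections over 14 days. Controls received vehicle alone. Survivors were weighed on days 1, 5, 10 and 15, and dates of death were recorded. Survival was scored at days 8 and 15.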

Mus musculus [14] = organism: Mus musculus; test: Tested for relative activity in a 20-week anti-papilloma experiment in female CD-1 mice at dose 170 nmol; assay type: functional
Summary of the method: (§3)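 Female Charles River CD-1 mice, 8 weeks old, in random groups of 25–30, were shaved 2 days before initiation with 200 nmol DMBA in acetone on the back. From 2 weeks on, 8.5 nmol TPA was applied twice weekly for 20 weeks. Retinoid in 0.2 mL acetone, or acetone alone for controls, was given 1 h before each TPA dose. Papillomas were counted weekly, and mean papillomas per mouse were compared with controls at 20 weeks.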

Cricetinae gen. sp. [15] = test: Activity of compound the was expressed as ratio of active hamster tracheal organ cultures(TOC) to the total cultures at 10e-10 M concentration; 12/14; assay type: functional, Cricetulus griseus, Trachea; summary of the method: as §1
[16] = Percent survivors at dose 200 umol/kg day; assay type: functional, Mus musculus; summary of the method: as §2
[17] = Percent survivors at dose 100 umol/kg day; assay type: functional, Mus musculus; summary of the method: as §2
Cricetinae gen. sp. [18] = test: Activity of compound the was expressed as ratio of active hamster tracheal organ cultures(TOC) to the total cultures at 10e-8 M concentration; 7/7; assay type: functional, Cricetulus griseus, Trachea; conditions: at 0.01 µM
[19] = biological target: T1, Ornithine decarboxylase (Mus musculus); test: Inhibition of the induction of ornithine decarboxylase in mouse epidermis by the tumor promoter 12-O-tetradecanoylphorbol-13-acetate (ODC)) at dose 17 nmol
Cricetinae gen. sp. [20] = test: Activity of compound the was expressed as ratio of active hamster tracheal organ cultures(TOC) to the total cultures at 10e-9 M concentration; 7/7; assay type: functional, Cricetulus griseus, Trachea; summary of the method: as §1
Mus musculus [21] = organism: Mus musculus; test: Percent decrease in average number of papillomas 170 at dose; assay type: functional; summary of the method: as §3
Mus musculus [22] = organism: Mus musculus; test: Percent decrease in average number of papillomas 17 at dose; assay type: functional; summary of the method: as §3
Mus musculus [23] = organism: Mus musculus; test: Tested for relative activity in a 20-week anti-papilloma experiment in female CD-1 mice at dose 17 nmol; assay type: functional; summary of the method: as §3
[24] = Mortality range in days at dose 300 umol/kg day; 14-15; assay type: functional, Mus musculus; summary of the method: as §2
[25] = Percent survivors at dose 30 umol/kg day; assay type: functional, Mus musculus; summary of the method: as §2
[26] = Percent survivors at dose 300 umol/kg day; assay type: functional, Mus musculus; summary of the method: as §2
[27] = Percent survivors at dose 600 umol/kg day; assay type: functional, Mus musculus; summary of the method: as §2
Cricetinae gen. sp. [28] = test: Activity of compound the was expressed as ratio of active hamster tracheal organ cultures(TOC) to the total cultures at 10e-9 M concentration; 5/19; assay type: functional, Cricetulus griseus, Trachea; summary of the method: as §1

Work on `CCOC(=O)c1ccc([C@H]2CC2c2ccc3c(c2)C2CCC3C2)cc1` (some centres undefined) yielded an Activity (Cricetinae gen. sp. [1]) of 1%, an inhibition [2] of 4% and an Activity (Cricetinae gen. sp. [3]) of 29%. The Activity (Cricetinae gen. sp. [4]) was 3%, the inhibition [5] was 0% and the ED50 (Cricetinae gen. sp. [6]) was >1e-08.
In the case of `C/C(=C\c1ccc(C(=O)O)cc1)c1ccc2c(c1)C1CCC2C1` (centres undefined), the Activity (Cricetinae gen. sp. [7]) is reported as 8%, the inhibition [8] is reported as 69% and the Activity (Cricetinae gen. sp. [9]) is reported as 3%. The inhibition [10] was 33%, the Activity (Cricetinae gen. sp. [11]) was 57% and the ED50 (Cricetinae gen. sp. [6]) was 6e-10.
`C/C(=C\c1ccc(C(=O)O)cc1)c1ccc2c(c1)C(C)(C)CCS2` showed an inhibition [12] of 68%, a Mortality range [13] of 10 days and an Activity (Mus musculus [14]) of 38%. For the same compound, the Activity (Cricetinae gen. sp. [15]) was 12%, the “Survivors at day 8” value [16] was 100% and the “Survivors at day 8” value [17] was 100%. The “Survivors at day 15” value [17] was 100%, the Activity (Cricetinae gen. sp. [18]) was 7% and the inhibition [19] was 85%. The Activity (Cricetinae gen. sp. [20]) was 100%, the Decrease (Mus musculus [21]) was 93.6% and the Decrease (Mus musculus [22]) was 93.4%. The Activity (Mus musculus [23]) was 53%, the Mortality range [24] was 15 days and the “Survivors at day 15” value [25] was 100%. The “Survivors at day 8” value [26] was 100%, the “Survivors at day 15” value [26] was 80% and the ED50 (Cricetinae gen. sp. [6]) was 5e-11. The “Survivors at day 8” value [27] was 100% and the “Survivors at day 15” value [27] was 0%.
For `CCOC(=O)/C=C(C)/C=C/C=C(C)/C=C/C1=CC2CCC1C2` (centres undefined), the Activity (Cricetinae gen. sp. [28]) was 26% and the ED50 (Cricetinae gen. sp. [6]) was >1e-09.
